Where two headings read alike, the source gives them in different places.
Key:
CYP2E1 [1] = molecular target: CYP2E1 (Homo sapiens, UniProt P05181); experiment: CYP2E1 inhibition assay; assay type: biochemical; settings: for inhibition at 1 h: CYP2E1 baculosomes, pH 7.4, probe para-nitrophenol (p-NP); for inhibition at saturating substrate concentration: in words; for Inhibition type: p-NP 5-100 μmol/L, inhibitor 5-200 μmol/L, goodness-of-fit
How it was run: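 p-NP hydroxylation by CYP2E1 baculosomes (2 pmol/μL) in 50 mmol/L potassium phosphate, pH 7.4. p-NP at 5–100 μmol/L (five levels) and inhibitor at 5–200 μmol/L (six levels). Pre-incubated 5 min at 37°C, then NADPH added (26 mmol/L) and run 1 h at 37°C. Stopped with TCA, neutralized with NaOH, absorbance read at 535 nm. Activity normalized to vehicle. IC50, Km/Vmax and Ki/inhibition type fitted by nonlinear regression; four replicates.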

CYP2E1 [2] = settings: acetone-induced rat microsome; ref Brady et al. 1991; cited from earlier work
[3] = Preliminary toxicity / cell death of DAS analogs; assay type: cell-based; settings: 200 μmol/L, 6 days of treatment, unpublished
[4] = K i, noncompetitive inhibition, mean ± SE, four replicates
[5] = K i, uncompetitive inhibition, mean ± SE, four replicates
[6] = 100 μmol/L p-NP, mean ± SE, four replicates
[7] = competitive inhibition, mean ± SE, four replicates

Sequence of CYP2E1 (Homo sapiens, UniProt P05181) (P05181 whole entry): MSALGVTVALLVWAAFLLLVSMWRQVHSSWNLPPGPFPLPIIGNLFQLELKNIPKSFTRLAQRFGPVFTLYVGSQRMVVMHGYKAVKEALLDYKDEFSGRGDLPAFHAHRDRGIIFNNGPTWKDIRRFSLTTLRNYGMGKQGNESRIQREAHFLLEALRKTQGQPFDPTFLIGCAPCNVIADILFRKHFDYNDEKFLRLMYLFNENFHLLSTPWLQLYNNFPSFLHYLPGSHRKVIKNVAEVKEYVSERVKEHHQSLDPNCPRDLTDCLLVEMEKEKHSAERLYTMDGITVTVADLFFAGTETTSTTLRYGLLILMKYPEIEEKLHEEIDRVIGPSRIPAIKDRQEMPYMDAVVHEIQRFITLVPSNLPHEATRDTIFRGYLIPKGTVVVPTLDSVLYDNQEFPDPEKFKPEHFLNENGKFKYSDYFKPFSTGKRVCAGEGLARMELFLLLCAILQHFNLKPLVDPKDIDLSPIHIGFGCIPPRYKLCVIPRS

Row | IC50 (CYP2E1 [1]) [µM] | inhibition at 1 h (CYP2E1 [1]) [%] | Ki (CYP2E1 [1]; [4]) [µM] | Ki (CYP2E1 [1]; [5]) [µM] | Maximal inhibition (%) (CYP2E1 [1]) | IC50 (CYP2E1 [1]; [6]) [µM] | IC50 (CYP2E1 [1]; 100 μmol/L p-NP, mean ± SE, four replicates, listed as AMS) [µM] | Ki (CYP2E1 [1]; [7]) [µM] | inhibition at saturating substrate concentration (CYP2E1 [1]) | Inhibition type (CYP2E1 [1]) | Ki (CYP2E1 [1]; K i, competitive inhibition, mean ± SE, four replicates) [µM] | Inhibition type (CYP2E1 [1]; listed as DAS) | SMILES | Inhibition type (CYP2E1 [2]) | toxicity [3]
1 | 43.7 ± 1.4 | 71 | 34.1 ± 3.3 | 19.3 ± 2.3 | – | – | – | – | – | – | – | – | C=CCOCCN [2‐(prop‐2‐en‐1‐yloxy) ethan‐1‐amine] | – | –
2 | 91.4 ± 1.6 | 20 | 363 ± 64 | 246 ± 47 | – | – | – | – | – | – | – | – | C=CCOCC(N)=O [2‐prop‐2‐enoxyacetamide (PEXA), 2‐prop‐2‐enoxyacetamide] | – | –
3 | 74.7 ± 1.2 | 75 | ~10.5 | ~7.3 | – | – | – | – | – | – | – | – | C=CCCCCN [5‐hexen‐1‐amine (5, 1 HA), 5‐hexen‐1‐amine] | – | –
4 | – | – | – | – | 100 | 11.4 ± 1.1 | 11.4 ± 1.1 | 4.4 ± 0.9 | complete inhibition | Competitive | – | – | C=CCSC [Allyl methyl sulfide (AMS), allyl methyl sulfide] | – | –
5 | 17.3 ± 1.1 | 97 | – | – | – | – | – | – | – | Competitive | 6.3 ± 1 | competitive inhibition kinetics | C=CCSCC=C [Diallyl sulfide (DAS), Diallyl sulfide, reference compound] | competitive inhibition | –
6 | – | – | – | – | 98 | 19.4 ± 1.1 | – | 7.7 ± 1.2 | complete inhibition | Competitive | – | – | c1ccsc1 [Thiophene (TP), thiophene] | – | did not show any significant toxicities
